Laboratory results from ChEMBL document CHEMBL4513216, “Probing the Open Global Health Chemical Diversity Library for Multistage-Active Starting Points for Next-Generation Antimalarials” (ACS Infect Dis, 2020).

Assay: Toxicity liver stage against HepG2, at 10uM
Assay type: cell-based
Design: test concentration 10 uM, cell line HepG2-A16-CD81EGFP
Conditions: human, HepG2-A16-CD81EGFP cells; read-out: INHIBITION
In short: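 Uninfected HepG2-A16-CD81EGFP cells, 3 × 10^3 per well, 1536-well, plated on prespotted compound at 10 μM final, parasite-free screening media added to match infected plates; puromycin 10 μM positive, DMSO 0.5% negative; run in parallel with 48 h PbLuc assay at 37 °C, 5% CO2; viability by CellTiter-Glo luminescence, normalized to controls.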

Compound O=C(O)c1ccccc1-n1cnc(CN2CCCCCC2)c1 has a cytotoxicity at 10 µM of -8.94%.

Work on C[C@H](NC(=O)OC(C)(C)C)c1nnc(S(=O)(=O)Cc2cccc(F)c2)o1 yielded a cytotoxicity at 10 µM of -6.91%.

In the case of Cc1cccnc1CN1CCN(C(=O)CCn2ccc(=O)[nH]c2=O)CC1, the cytotoxicity at 10 µM was 1.99%.

With O=S(=O)(N1CCCC1)N1CCN(CC2CCCO2)CC1 (centres undefined) the cytotoxicity at 10 µM was -0.185%.

Compound Cc1cc2nc(SCC(=O)N3CCOCC3)n(CCC(C)C)c(=O)c2[nH]1 has a cytotoxicity at 10 µM of 10.8%.

With Cn1ccnc1C(=O)NC[C@H]1OC[C@@H]2CCN(S(C)(=O)=O)C[C@@H]21 the cytotoxicity at 10 µM was -101%.

FC(F)(F)c1csc(N2CCN(Cc3ccccn3)CC2)n1 gave a cytotoxicity at 10 µM of 4.25%.

Work on CC1(C(=O)N2CCSCC2)CNCCO1 (centres undefined) yielded a cytotoxicity at 10 µM of 4.79%.

Work on CN1CC2(CCN(C(=O)c3cccnc3)CC2)c2cccc(F)c21 yielded a cytotoxicity at 10 µM of 6.17%.

Work on Cc1ccccc1C1(C(=O)NCCN(C(C)C)C(C)C)CCOCC1 yielded a cytotoxicity at 10 µM of -6.51%.

CCN(C(=O)C1Cc2cc(Cl)ccc2O1)C1CC1 (centres undefined) showed a cytotoxicity at 10 µM of 10.1%.

Work on c1nc2onc(C3CC3)c2cc1-c1nnc(C2CC2)o1 yielded a cytotoxicity at 10 µM of 8.03%.

Nc1nc(CCCNC(=O)c2ccc(C3CCCNC3)cc2)cs1 (centres undefined) showed a cytotoxicity at 10 µM of 2.77%.

In the case of CCN(C)S(=O)(=O)N(Cc1cscn1)c1ccccc1, the cytotoxicity at 10 µM was -3.81%.

Work on Cn1ccnc(Sc2ccccc2)c1=O yielded a cytotoxicity at 10 µM of 0.483%.

In the case of O=C1CCCN1Cc1nnc2n1CCN(Cc1ccco1)CC2, the cytotoxicity at 10 µM was 3.39%.

In the case of CN1CCC(c2cccc(-c3cccc(C(=O)O)c3)n2)CC1, the cytotoxicity at 10 µM was -6.55%.

Cc1nn(C)c(N(C)C)c1CNCCC(=O)NC1CCCC1 gave a cytotoxicity at 10 µM of -3.37%.

Compound Cc1nccc(CC2COCCN(c3cnccn3)C2)n1 (centres undefined) has a cytotoxicity at 10 µM of 0.933%.

For CC(C)CN(CC(O)c1ccc(F)cc1)C(=O)c1csnn1 (centres undefined), the cytotoxicity at 10 µM was 2.83%.

In the case of CCNC(=O)CCC(=O)Nc1nc(C)c(Cc2ccc(F)cc2)s1, the cytotoxicity at 10 µM was 6.68%.

With CC(C)c1nc(C2CCCN(C(=O)c3ccc(N(C)C)nn3)C2)no1 (centres undefined) the cytotoxicity at 10 µM was -9.71%.

For CC(C)N(C(=O)Cn1c(-c2ccco2)cc2cccnc21)C(C)C, the cytotoxicity at 10 µM was -4.32%.

For CNc1cc2c(nn1)CCN(C(=O)c1ccc3c(c1)CCC3)C2, the cytotoxicity at 10 µM was 3.15%.

N#Cc1nccnc1NC1CCN(c2ccccc2Br)C1 (centres undefined) showed a cytotoxicity at 10 µM of 3.92%.

Work on Cc1ccc(C(=O)NCCS(=O)(=O)Cc2ccccc2)c(C)c1 yielded a cytotoxicity at 10 µM of -5.09%.

In the case of COCCn1cc2c(n1)C(CNCc1nccs1)OCC2 (centres undefined), the cytotoxicity at 10 µM was -0.726%.

Work on CN(C)CC1CN(C(=O)NCc2ccccc2)Cc2nccn2C1 (centres undefined) yielded a cytotoxicity at 10 µM of -3.91%.

In the case of CCCN1CCCn2nc(CNS(=O)(=O)c3cccc(C#N)c3)cc2C1, the cytotoxicity at 10 µM was -2.96%.

In the case of CCCc1nnc(NC2CCN(C3CCSCC3)CC2)o1, the cytotoxicity at 10 µM was -1.38%.

c1csc(CNCC2COCc3c(-c4ccoc4)nnn3C2)n1 (centres undefined) showed a cytotoxicity at 10 µM of -107%.

Work on O=C(NCCCN1CCOCC1)C(OC1CCCC1)c1ccccc1 (centres undefined) yielded a cytotoxicity at 10 µM of -5.95%.

Compound Cc1ccc(CN2C[C@H]3CN(Cc4ccccc4Cl)CCN3C2=O)cc1 has a cytotoxicity at 10 µM of -10.3%.

COc1cccc(N2CCN(C(=O)C(OC)c3ccccc3)CC2=O)c1 (centres undefined) gave a cytotoxicity at 10 µM of -0.693%.

c1nc(CN2CCC3(CC2)COCCN3CC2CC2)c[nH]1 showed a cytotoxicity at 10 µM of -1.26%.

In the case of COC[C@@H]1CCCN1C(=O)c1cc(-c2cccc(OC)c2)n[nH]1, the cytotoxicity at 10 µM was 6.6%.

CCc1nc(C2CCCN2C(=O)c2cnns2)no1 (centres undefined) gave a cytotoxicity at 10 µM of 1.04%.

Work on O=C(c1ccc(Cl)cc1)N1CC2(CCNC2)OCc2ccccc21 (centres undefined) yielded a cytotoxicity at 10 µM of 9.9%.

In the case of COc1cccc(CNCCNS(=O)(=O)Cc2ccccc2)c1, the cytotoxicity at 10 µM was 13.4%.

Work on Cc1ccc(NC(=O)c2n[nH]c(-n3cnnc3)n2)cc1C yielded a cytotoxicity at 10 µM of -1.4%.

With Cc1ccsc1C(=O)N1CCC2(CC(N(C)c3ccncn3)C2)C1 (centres undefined) the cytotoxicity at 10 µM was -5.75%.

Compound CCN1CCN(Cc2coc(-c3cccc(F)c3)n2)CC1 has a cytotoxicity at 10 µM of -7.75%.

Work on Cn1cc(-c2ncc3c(c2C(=O)O)CCN(CC2CCOC2)C3)cn1 (centres undefined) yielded a cytotoxicity at 10 µM of -94.6%.

Work on COCCN(Cc1sccc1C)C(=O)COc1ccccc1O yielded a cytotoxicity at 10 µM of -145%.

Work on CNC(=O)c1cc(C2CCCNC2)n[nH]1 (centres undefined) yielded a cytotoxicity at 10 µM of 9.03%.

In the case of CCN(Cc1cccc(F)c1)Cc1nc2c(cnn2C)c(=O)[nH]1, the cytotoxicity at 10 µM was 3.71%.

Compound O=C(Cc1ccc2c(c1)OCO2)N1CCN(c2cnccn2)CC1 has a cytotoxicity at 10 µM of -5.51%.

CC(=O)N(c1ccc(F)cc1)c1nc(CN2CCCC2C(C)C)cs1 (centres undefined) showed a cytotoxicity at 10 µM of -12.2%.

Work on Cc1ccc(CN2CCCC(c3nn(C)c4nccnc34)C2)s1 (centres undefined) yielded a cytotoxicity at 10 µM of -10.6%.

CCc1cnc(NCc2nc(COC)no2)nc1 showed a cytotoxicity at 10 µM of 7.36%.

Brc1cccnc1OC1CCNCC1 gave a cytotoxicity at 10 µM of -10.3%.

NC(=O)c1ccc(CNC2CC2)cc1 gave a cytotoxicity at 10 µM of 8.57%.

In the case of CCOc1cccc(CNc2ccccc2C(F)(F)F)c1O, the cytotoxicity at 10 µM was -4.17%.

Compound O=C(CCn1cccn1)NS(=O)(=O)N1CCCc2ccccc21 has a cytotoxicity at 10 µM of 5.65%.

COC(C)(C)C(=O)N[C@H]1CN(c2ncccc2C(N)=O)C[C@@H]1C(C)C gave a cytotoxicity at 10 µM of 6.66%.

Cc1nc(N2CCCC(C)C2)nc2cc(S(C)(=O)=O)ccc12 (centres undefined) gave a cytotoxicity at 10 µM of -24.2%.

In the case of Cc1cc(CNc2ccc3nc(C4CC4)sc3c2)no1, the cytotoxicity at 10 µM was 0.981%.

Compound CCC(=O)N1CCN(c2nc(C)nc3c(C)nn(C)c23)CC1 has a cytotoxicity at 10 µM of 12.4%.

In the case of c1c(CN2CCOCC2)nc2n1CCN(C1CCOCC1)C2, the cytotoxicity at 10 µM was 0.997%.

With CC(NC(=O)NCc1ccccc1Cl)c1ccccn1 (centres undefined) the cytotoxicity at 10 µM was -11.1%.

Cc1cnc(CN(C)C2CCN(Cc3ccccc3C#N)C2)o1 (centres undefined) gave a cytotoxicity at 10 µM of 1.08%.

In the case of CCn1ccnc1C1CCCN(C(=O)c2sc(C)nc2C)C1 (centres undefined), the cytotoxicity at 10 µM was 1.24%.

O=C1NCCN2CCN(Cc3ccc(Cl)c(Cl)c3)CC12 (centres undefined) showed a cytotoxicity at 10 µM of -4.92%.

In the case of Cn1cc(CNc2ncnc3c2CCN(Cc2ccsc2)CC3)cn1, the cytotoxicity at 10 µM was 15.5%.

Work on Cc1cccc(OCC(O)CNCc2c(C)nn(C)c2N(C)C)c1 (centres undefined) yielded a cytotoxicity at 10 µM of -2.45%.

Cc1ccc(C2(O)CCN(C(=O)c3cccc(S(C)(=O)=O)c3)CC2)nc1 showed a cytotoxicity at 10 µM of -5.3%.

COc1ccc(C(=O)CN(C2=NCCCCC2)c2ccccc2)cc1 showed a cytotoxicity at 10 µM of 9.62%.

In the case of Cc1cn(-c2ccccc2)nc1NS(=O)(=O)c1cc(C(=O)O)cs1, the cytotoxicity at 10 µM was -18.9%.

Compound COc1ccc(-c2n[nH]cc2CNC2CCN(C3CC3)CC2)cc1 has a cytotoxicity at 10 µM of 1.75%.

In the case of COc1ccccc1CNC1(CCO)CCOCC1, the cytotoxicity at 10 µM was 20.5%.

CCOC(=O)C1CCN(C(=O)c2cnn(-c3ccc(C)cc3)c2N)CC1 gave a cytotoxicity at 10 µM of 1.84%.

In the case of O=C(Nc1cccc(CNCc2ccccn2)c1)C1CCCC1, the cytotoxicity at 10 µM was -7.63%.

Work on CCSCc1nc(O)c2nnn(C3CCN(Cc4ccoc4)CC3)c2n1 yielded a cytotoxicity at 10 µM of 4.71%.

Compound CC(Cn1cccn1)NCc1csc(Cc2ccccc2)n1 (centres undefined) has a cytotoxicity at 10 µM of -8.15%.

In the case of COc1ccccc1OCc1cc(C(=O)N2CCN[C@H](C)C2)n[nH]1, the cytotoxicity at 10 µM was -9.09%.

Work on Cc1ncsc1C(=O)N1CCC(O)(CN2CCc3ccccc3C2)C1 (centres undefined) yielded a cytotoxicity at 10 µM of -8.11%.

Cc1ccc(CCN2CCCC23Cc2ccccc2CNC3=O)cc1 (centres undefined) showed a cytotoxicity at 10 µM of 7.41%.

In the case of COc1cc(N2CCCC(c3ncc[nH]3)C2)ncn1 (centres undefined), the cytotoxicity at 10 µM was 3.47%.

CC(=O)NC[C@]1(O)CCN(C(=O)c2ccc(F)c(Cl)c2)C[C@H]1O gave a cytotoxicity at 10 µM of 1.47%.

In the case of c1ccc(Cc2cccc(C3CCCN3C3CCOCC3)n2)cc1 (centres undefined), the cytotoxicity at 10 µM was 1.62%.

In the case of CC1(C)CCC(C(=O)O)c2ccccc21 (centres undefined), the cytotoxicity at 10 µM was -1.92%.

In the case of C[C@@H](O)[C@H](NC(=O)c1csc2nc(-c3ccccc3F)cn12)C(N)=O, the cytotoxicity at 10 µM was 2.37%.

Work on O=C(c1ccc(=O)[nH]c1)N1CCCC1c1nc2cc(F)ccc2[nH]1 (centres undefined) yielded a cytotoxicity at 10 µM of 14.3%.

Compound CN1CCN(C2CCN(c3cnc4ccccc4n3)CC2)C1=O has a cytotoxicity at 10 µM of 27.4%.
